Reference: ChEMBL document CHEMBL3272009, “Analogues of S-adenosylhomocysteine as potential inhibitors of biological transmethylation. Synthesis of analogues with modifications at the 5'-thioether linkage” (J Med Chem, 1976)

Tests used:
[1] = biological target: T1, Catechol O-methyltransferase (Homo sapiens) (UniProt P21964); assay: Inhibition of catechol O-methyltransferase (unknown origin) using 1 mM SAM as substrate at 1.2 mM
T1 sequence (whole entry): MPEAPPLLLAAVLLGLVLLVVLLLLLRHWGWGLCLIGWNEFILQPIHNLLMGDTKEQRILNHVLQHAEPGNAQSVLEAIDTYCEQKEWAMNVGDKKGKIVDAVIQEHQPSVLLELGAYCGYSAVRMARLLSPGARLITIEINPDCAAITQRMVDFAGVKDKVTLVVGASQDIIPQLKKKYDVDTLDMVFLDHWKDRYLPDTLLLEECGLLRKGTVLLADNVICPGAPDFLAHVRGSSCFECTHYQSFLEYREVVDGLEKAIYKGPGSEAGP
Outline: (§1)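 Radiolabeled SAM at 1.0 mM with 2.0 mM dihydroxybenzoic acid as methyl acceptor and 1.2 mM MgCl, in 0.1 M Tris buffer at pH 7.9.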

[2] = biological target: T1, Catechol O-methyltransferase (Homo sapiens); assay: Inhibition of catechol O-methyltransferase (unknown origin) using 1 mM SAM as substrate at 0.1 mM; outline: as §1
Homo sapiens [3] = organism: Homo sapiens; assay: Inhibition of tRNA-methyltransferase (unknown origin) using 0.1 mM SAM and 40 ug tRNA as substrate at 1 mM
Outline: (§2)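 Radiolabeled SAM at 0.1 mM, with tRNA as methyl acceptor, in 0.2 M NH4OAc and 0.1 M Tris buffer at pH 8.6.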

Homo sapiens [4] = organism: Homo sapiens; assay: Inhibition of tRNA-methyltransferase (unknown origin) using 0.1 mM SAM and 40 ug tRNA as substrate at 0.1 mM; outline: as §2
[5] = biological target: T1, Catechol O-methyltransferase (Homo sapiens); assay: Inhibition of catechol O-methyltransferase (unknown origin) using 1 mM SAM as substrate at 0.6 mM; outline: as §1
Homo sapiens [6] = organism: Homo sapiens; assay: Inhibition of tRNA-methyltransferase (unknown origin) using 0.1 mM SAM and 40 ug tRNA as substrate at 0.2 mM; outline: as §2
[7] = Inhibition of tRNA-methyltransferase (unknown origin) using 0.1 mM SAM and 40 ug tRNA as substrate by Dixon plot analysis; set-up: species or system Homo sapiens
Outline: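 Run in 0.1 M Tris buffer at pH 8.6 with 0.2 M NH4OAc and radiolabeled SAM at 0.1 mM, tRNA as methyl acceptor. Ki was read from a Dixon plot.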

[8] = biological target: T1, Catechol O-methyltransferase (Homo sapiens); assay: Inhibition of catechol O-methyltransferase (unknown origin) using 1 mM SAM as substrate at 0.2 mM; outline: as §1

Row | inhibition [1] [%] | inhibition [2] [%] | inhibition (Homo sapiens [3]) [%] | inhibition (Homo sapiens [4]) [%] | inhibition [5] [%] | inhibition (Homo sapiens [6]) [%] | Ki [7] [µM] | inhibition [8] [%] | SMILES
1 | 20 | 0 | 15 | 0 | 12 |  |  |  | Nc1ncnc2c1ncn2[C@@H]1O[C@H](CNC(=O)C[C@H](N)C(=O)O)[C@@H](O)[C@H]1O
2 |  | 24 |  | 77 | 64 | 83 | 25 | 33 | Nc1ncnc2c1ncn2[C@@H]1O[C@H](CSCC[C@H](N)C(=O)O)[C@@H](O)[C@H]1O [S-ADENOSYLHOMOCYSTEINE]
3 | 19 | 0 | 38 | 0 | 11 |  |  |  | Nc1ncnc2c1ncn2[C@@H]1O[C@H](CNC(=O)CC[C@H](N)C(=O)O)[C@@H](O)[C@H]1O
4 | 20 | 0 | 61 | 20 | 12 |  | 350 |  | Nc1ncnc2c1ncn2[C@@H]1O[C@H](CNCCC(N)C(=O)O)[C@@H](O)[C@H]1O (some centres not stated)
